For six compounds, Kd and Activity results are on record in ChEMBL document CHEMBL1152434, “Probing the fibrate binding specificity of rat liver fatty acid binding protein” (J Med Chem, 2009).

As a reminder, the Kd is the concentration at which binding is half-saturated.

The target in experiment [1] is T1, Fatty acid-binding protein, liver (Rattus norvegicus, UniProt P02692).
T1 sequence (P02692 whole entry): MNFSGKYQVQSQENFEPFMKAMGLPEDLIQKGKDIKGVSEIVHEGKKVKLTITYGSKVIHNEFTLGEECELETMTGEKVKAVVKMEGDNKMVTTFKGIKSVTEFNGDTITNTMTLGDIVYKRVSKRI
Nature of the experiment: Binding affinity to rat recombinant L-FABP low affinity site expressed in Escherichia coli BL21(DE3) at 5 deg C by fluorimetric assay. The method, boiled down: (§1)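 Steady-state ANS displacement: the fluorescent cavity probe 1-anilino-8-naphthalene sulfonic acid is bound to recombinant rat L-FABP (15N/13C-labelled, purified from E. coli). Fibrates in DMSO are titrated directly into the protein. The fall in ANS fluorescence is plotted against free ligand. A two-site competition nonlinear fit gives EC50, converted to Ki for each site.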

Experiment [2] has as its target T1, Fatty acid-binding protein, liver. Nature of the experiment: Binding affinity to rat recombinant L-FABP high affinity site expressed in Escherichia coli BL21(DE3) at 5 deg C by fluorimetric assay. The method, boiled down: as §1
The target in experiment [3] is T2, Fatty acid-binding protein, liver (Rattus norvegicus) (UniProt P02692).
T2 sequence (whole entry): T1 sequence (P02692 whole entry)
Nature of the experiment: Binding affinity to rat recombinant L-FABP low affinity site expressed in Escherichia coli BL21(DE3) assessed as occupancy at a drug-protein molar ratio of 3:1 by NMR chemical shift perturbation method.

In experiment [4] the target is T2, Fatty acid-binding protein, liver (Rattus norvegicus). Nature of the experiment: Binding affinity to rat recombinant L-FABP high affinity site expressed in Escherichia coli BL21(DE3) assessed as occupancy at a drug-protein molar ratio of 3:1 by NMR chemical shift perturbation method.
In experiment [5] the target is T1, Fatty acid-binding protein, liver. Nature of the experiment: Binding affinity to rat recombinant L-FABP low affinity site expressed in Escherichia coli BL21(DE3) at 42 deg C by fluorimetric assay. Put shortly: as §1
For experiment [6] the target is unchanged. Nature of the experiment: Binding affinity to rat recombinant L-FABP low affinity site expressed in Escherichia coli BL21(DE3) at 37 deg C by fluorimetric assay. The method, boiled down: as §1
The target is the same in experiment [7]. Nature of the experiment: Binding affinity to rat recombinant L-FABP high affinity site expressed in Escherichia coli BL21(DE3) at 37 deg C by fluorimetric assay. The method, boiled down:
as §1

The target is the same in experiment [8]. Nature of the experiment: Binding affinity to rat recombinant L-FABP low affinity site expressed in Escherichia coli BL21(DE3) at 30 deg C by fluorimetric assay. The method, boiled down: as §1
The target is the same in experiment [9]. Nature of the experiment: Binding affinity to rat recombinant L-FABP high affinity site expressed in Escherichia coli BL21(DE3) at 30 deg C by fluorimetric assay. Put shortly: as §1
The target is the same in experiment [10]. Nature of the experiment: Binding affinity to rat recombinant L-FABP low affinity site expressed in Escherichia coli BL21(DE3) at 25 deg C by fluorimetric assay. Put shortly:
as §1

Experiment [11] has the same target. Nature of the experiment: Binding affinity to rat recombinant L-FABP high affinity site expressed in Escherichia coli BL21(DE3) at 25 deg C by fluorimetric assay. The method, boiled down: as §1
Experiment [12] shares this target. Nature of the experiment: Binding affinity to rat recombinant L-FABP low affinity site expressed in Escherichia coli BL21(DE3) at 20 deg C by fluorimetric assay. The method, boiled down: as §1
The target is the same in experiment [13]. Nature of the experiment: Binding affinity to rat recombinant L-FABP high affinity site expressed in Escherichia coli BL21(DE3) at 20 deg C by fluorimetric assay. Put shortly:
as §1

For experiment [14] the target is unchanged. Nature of the experiment: Binding affinity to rat recombinant L-FABP high affinity site expressed in Escherichia coli BL21(DE3) at 15 deg C by fluorimetric assay. The method, boiled down: as §1
Experiment [15] has the same target. Nature of the experiment: Binding affinity to rat recombinant L-FABP low affinity site expressed in Escherichia coli BL21(DE3) at 15 deg C by fluorimetric assay. The method, boiled down: as §1
For experiment [16] the target is unchanged. Nature of the experiment: Binding affinity to rat recombinant L-FABP high affinity site expressed in Escherichia coli BL21(DE3) at 10 deg C by fluorimetric assay. The method, boiled down:
as §1

Experiment [17] has the same target. Nature of the experiment: Binding affinity to rat recombinant L-FABP low affinity site expressed in Escherichia coli BL21(DE3) at 10 deg C by fluorimetric assay. Put shortly: as §1
Experiment [18] shares this target. Nature of the experiment: Binding affinity to rat recombinant L-FABP high affinity site expressed in Escherichia coli BL21(DE3) at 42 deg C by fluorimetric assay. Put shortly:
as §1

Calls of active or inactive are those of the source. The calls are words filed in the database; no cut-off is given here.

As for `CC(C)(Oc1ccc(C(=O)c2ccc(Cl)cc2)cc1)C(=O)O` [FENOFIBRIC ACID], the Kd in experiment [1] was found to be 18000 nM; in experiment [2], 94 nM; in experiment [5], 29000 nM; in [6], 28000 nM; in experiment [7], 420 nM; in [8] it was 27000 nM. Besides, the Kd was found to be 360 nM in experiment [9]; 24000 nM in [10]; 340 nM in [11]; 23000 nM in experiment [12]; 220 nM in experiment [13]; 160 nM in [14]. Moreover, the Kd in [15] was 20000 nM; in experiment [16], 100 nM; in [17] it was 19000 nM. In addition, the values for the Activity in experiment [3] and in experiment [4] were 96% and 100%, respectively.
In the case of `CC(C)(Oc1ccc(C2CC2(Cl)Cl)cc1)C(=O)O` (stereo not given), the figures for the Activity in experiment [3] and in experiment [4] were 85% and 100%, respectively.
For `Cc1ccc(C)c(OCCCC(C)(C)C(=O)O)c1`, the Activity in [3] came to 79%; in experiment [4], 100%.
As to `CC(C)(Oc1ccc(CCNC(=O)c2ccc(Cl)cc2)cc1)C(=O)O`, the Activity in [3] turned out to be 93%. Besides, in experiment [4], the result was inactive.
On to `CCOC(=O)C(C)(C)Oc1ccc(Cl)cc1` [CLOFIBRATE], for which the dissociation constant Kd came out at 6000 nM in [2]; 12000 nM in experiment [18]; 11000 nM in [7]; 9600 nM in experiment [9]; 8900 nM in experiment [11]; 7800 nM in experiment [13]. The Kd was 7300 nM in experiment [14] and 6700 nM in experiment [16]. Also, in experiment [3], the result was inactive. In experiment [4], the Activity was determined as 99%.
With `CC(C)OC(=O)C(C)(C)Oc1ccc(C(=O)c2ccc(Cl)cc2)cc1` [FENOFIBRATE], the Kd was 130 nM in [1]; 18 nM in experiment [2]; 360 nM in experiment [5]; 320 nM in experiment [6]; 62 nM in experiment [7]; 270 nM in experiment [8]. For the same compound, the Kd was determined as 41 nM in [9]; 250 nM in experiment [10]; 32 nM in [11]; 200 nM in [12]; 27 nM in experiment [13]; 24 nM in [14]. For the same compound, the figures for the Kd in [15], in experiment [16] and in experiment [17] were 160 nM, 23 nM and 150 nM, respectively. Also, the Activity in experiment [3] and in experiment [4] was 100% throughout.
